JMJD2C inh – human JMJD2C demethylase inhibition | Q9H3R0 | GST-JMJD2C(1-420) H3K9me3 demethylation, DELFIA europium | inhibition, % at 2.35 µM | actives 0.069% (n = 330,000) | AID 2099;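 active = more than half of a compound's replicate wells show inhibition beyond 50%, single wells judged on their own value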;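 also: signal counts dimethyl H3K9 product captured on neutravidin plate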
HTR2A ag – activates the mouse 5-HT2A serotonin receptor; P35363; actives 0.66% (n = 360,000); activation, % at 7.6 µM; CHO-K1 mHTR2A beta-arrestin complementation, luminescence; percent of 30 µM serotonin response;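 active = activation above a run cutoff, the mean activation of all tested compounds plus 3 SD, cut at about 14% in these data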
Target sequence (P35363 whole entry, looked up): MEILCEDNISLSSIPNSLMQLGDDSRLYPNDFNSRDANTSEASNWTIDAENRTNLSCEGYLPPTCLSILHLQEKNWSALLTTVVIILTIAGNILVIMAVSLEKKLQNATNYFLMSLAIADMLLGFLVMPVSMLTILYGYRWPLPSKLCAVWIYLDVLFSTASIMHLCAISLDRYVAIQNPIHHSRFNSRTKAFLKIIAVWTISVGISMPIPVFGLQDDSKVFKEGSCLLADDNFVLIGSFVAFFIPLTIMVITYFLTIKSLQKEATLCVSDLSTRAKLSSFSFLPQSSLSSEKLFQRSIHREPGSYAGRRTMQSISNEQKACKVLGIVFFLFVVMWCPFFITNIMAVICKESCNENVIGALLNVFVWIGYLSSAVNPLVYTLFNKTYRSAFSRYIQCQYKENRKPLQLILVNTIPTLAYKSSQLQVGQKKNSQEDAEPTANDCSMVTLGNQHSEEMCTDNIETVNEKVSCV
PP5 inh – PP5 (human) phosphatase inhibition | inhibition, % at 6.7 µM | purified PP5c, OMFP substrate fluorescence | actives 0.18% (n = 320,000);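 active = inhibition above the campaign's mean inhibition across all tested compounds plus 3 SD, cut at about 9.5% in these data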
T cell modulator – T cell immune modulators affecting CD8 T cell-vesicle binding; actives 0.068% (n = 330,000); AID 2052; 2C CD8+ T cell-vesicle binding, flow cytometry; active compounds read low; response (vesicle binding), % at 7 µM;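 active = response, share of CD8 T cells binding vesicles, and their 90th percentile fluorescence all below set limits, cut at about 80% in these data, passing the limit was not always enough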;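 also: values below 100% mean blocked vesicle binding to the CD8+ T cells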
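Material: murine 2C transgenic CD8+ T lymphocytes / Also added: QL9-peptide-loaded Drosophila micro-vesicles bearing Ld, ICAM-1 and B7-1 / Schedule: binding step 1.5 h, 37 °C, antibody labelling 20 min, ice / Signal: flow cytometry, PE anti-B7-1 (FL2) versus Alexa647 anti-CD8 (FL8), PFA-fixed / Evaluation: percent CD8+ FL2 mean versus row control / Benchmarks: naked versus QL9-loaded vesicles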
PP1 counter – blocks human PP1-alpha phosphatase, a PP5 counter-screen; actives 0.9% (n = 320,000); inhibition, % at 6.7 µM; purified PP1alpha, OMFP fluorescence;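 active = inhibition above the mean inhibition of all tested compounds plus 3 SD, computed separately for each screening campaign, cut at about 15% in these data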
OPRM1 ag – OPRM1 agonism in mouse HTR2A counterscreen. shares compounds with HTR2A ag. U2OS OPRM1 beta-arrestin PathHunter, luminescence; DMSO 0%, DAMGO 9.3 µM 100%. activation, % at 9.3 µM. actives 5.3% (n = 2,300). AID 624380;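 active = mean activation above the mean of DMSO-only wells plus 3 SD, cut at about 0.5% in these data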
HTR2A ag conf – confirmation of mouse HTR2A serotonin receptor agonists; shares compounds with HTR2A ag; CHO-K1 PathHunter beta-arrestin recruitment, luminescence; DMSO 0%, 30 µM serotonin 100%; activation, % at 7.6 µM; actives 19% (n = 2,300); AID 624381;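 active = mean activation across triplicates above the hit threshold derived in the original primary screen, cut at about 15% in these data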
Numbers stand for hits; – = inactive; · = no result given. An excerpt weighted towards active compounds, which were near 1.7% of everything screened.

SMILES	JMJD2C inh	HTR2A ag	PP5 inh	T cell modulator	PP1 counter	OPRM1 ag	HTR2A ag conf
C#CCOCCOCCOCCNc1nc(N2CCN(C(=O)[C@H](CCCCN)n3cc([C@@H](N)CO)nn3)CC2)nc(N2CCN(C(=O)[C@H](Cc3cc4ccccc4[nH]3)n3cc([C@@H](N)Cc4ccc(O)cc4)nn3)CC2)n1	–	·	–	–	–	·	·
CC(C)C(=O)Nc1cccc(COc2ccccc2CN(Cc2ccccc2)C(=O)OC(C)(C)C)c1	·	–	·	·	·	·	·
Cc1ccsc1C(=O)N1CCN(C(=O)c2ccco2)CC1	–	17	–	–	–	–	–
O=S(=O)(c1ccc(OCC(O)CN2CCN(c3ccccc3O)CC2)cc1)N1CCOCC1 (configuration not stated)	–	18.5	–	–	–	–	45.6
COc1ccc(C2=NN(C(=O)CSc3ncccn3)C(c3ccc(C)cc3)C2)cc1 (configuration not stated)	–	–	–	–	–	·	·
Cc1ccsc1CN1CCN(c2ccccn2)CC1	–	35	–	–	–	–	98
O=C(Nc1ccc(Cl)cc1)Nc1nc(-c2ccccc2O)cs1	–	14.4	–	–	–	–	–
CC(C)OC(=O)CNc1n[nH]c(=S)[nH]c1=O	–	–	·	·	·	·	·
COCCN=c1scc(-c2ccco2)n1/N=C/c1ccc(O)c(O)c1O	·	28	–	–	–	–	72
COCCCNC(=O)C[C@H]1C[C@H](C(=O)N2CCOCC2)[C@@]2(CCC3CCCC3)c3[nH]c4cc(-c5ccco5)ccc4c3CCN2C1=O	·	15	·	·	·	–	–
CC(=O)NC(c1ccco1)c1ccc2cccnc2c1O (configuration not stated)	–	–	–	–	–	·	·
Cc1oncc1C(=O)Nc1cccc(C#N)c1	–	–	–	–	–	·	·
COc1ccc(C2CC(c3ccccc3C)n3nc(N)nc3N2)cc1 (configuration not stated)	–	–	–	–	–	·	·
C=CCN1CCc2c(cc(O)c(O)c2Cl)C(c2ccccc2)C1 (configuration not stated)	–	60.3	–	–	–	–	147.6
O=C(CNS(=O)(=O)c1ccc(Br)cc1)N1CCN(Cc2ccccc2)CC1	–	15	–	–	–	–	17
O=C(NCc1cccnc1)c1ccccc1NS(=O)(=O)c1ccc(Br)cc1	–	–	·	–	·	·	·
C[C@H]1CN([C@@H](C)CO)S(=O)(=O)c2ccc(-c3ccccc3)cc2O[C@H]1CN(C)C(=O)C1CCC1	·	–	·	·	·	·	·
O=C(CN1C(=O)NC2(CCCC2)C1=O)NCCc1ccc(Cl)cc1Cl	–	–	–	–	–	·	·
Cc1ccc([N+](=O)[O-])cc1S(=O)(=O)NCCc1cn2ccccc2n1	–	–	–	–	–	·	·
CCC(C)(C)NC(=O)CN(C(=O)C(=O)Nc1ccc2c(c1)OCCO2)N1CCOCC1	–	16	–	–	–	–	–
Cc1ccc(NC(=O)CSc2nc3ccccc3c(=O)n2CCCN2CCCCC2)cc1Cl	–	30.3	–	–	–	–	–
COc1cccc(CN2CCN(C(=O)c3cccs3)CC2)c1OC	–	–	–	–	–	·	·
CCC(=O)Nc1nc2c(s1)COc1ccccc1-2	–	18	–	–	–	–	–
Cc1ccc2[nH]c(-c3ccccc3)c(CN3CCCC3)c(=O)c2c1	–	20	–	–	–	–	–
Cc1cc(C)c(OCC(=O)OCC(=O)N2CCN(C(=O)c3ccco3)CC2)c(C)c1	–	19	–	–	–	–	–
SMILES	JMJD2C inh	HTR2A ag	PP5 inh	T cell modulator	PP1 counter	OPRM1 ag	HTR2A ag conf
O=C(CCN1C(=O)c2cccc3cccc(c23)C1=O)NCc1ccco1	–	16	–	–	–	–	–
O=C(CSc1nc2ccc(Nc3nc(N4CCOCC4)nc(N4CCOCC4)n3)cc2s1)Nc1ccccc1Cl	–	–	·	–	·	·	·
CC(C)(C)Nc1nc2ccc([N+](=O)[O-])cc2o1	–	14.7	–	–	–	–	–
Cc1ccc(CCNC(=O)C2CCCN(c3ncnc4c3nc3n4CCCCC3)C2)cc1 (configuration not stated)	–	–	–	–	–	·	·
CC(=O)Nc1nnc(CCS(=O)(=O)c2ccc(C)c(C)c2)s1	–	–	–	–	–	·	·
O=C(NCCc1cccc(Cl)c1)C1CCC(=O)N(Cc2ccc(Cl)cc2)C1 (configuration not stated)	–	–	–	–	–	·	·
O=C(O)C1C2CCC(C2)C1C(=O)NCCc1cccc(Cl)c1 (configuration not stated)	–	24	–	–	–	–	–
CCCCC[C@@H](C)N1C[C@H](COCc2ccccc2)Oc2cc(N3CCC[C@H]3CO)ccc2S1(=O)=O	·	–	·	·	·	·	·
COc1ccccc1NC(=O)CSc1nnnn1-c1ccccc1F	–	–	–	–	–	·	·
Cc1ccc(NC(=O)c2cccc(NC(=O)/C=C/c3ccco3)c2)cc1C	–	–	–	–	–	·	·
Cc1ccc(NC(=O)c2ccccc2NC(=O)c2cccs2)cc1	–	–	–	–	–	·	·
Cn1c(CSCc2ccccc2Cl)n[nH]c1=S	–	–	–	–	–	·	·
Cc1nc(-c2nc(-c3c(C(=O)NNC(=O)Nc4cccc(Cl)c4)noc3C)cs2)cs1	–	19.3	–	–	–	–	51.8
CCCn1nnnc1NCc1c(F)cccc1Cl	–	–	–	–	–	·	·
Cc1onc(-c2c(Cl)cccc2Cl)c1C(=O)N1CCOCC1	–	17.2	–	–	–	–	–
COc1ccc(-c2csc(C3=C(O)CN(Cc4ccc(Cl)cc4)C3=N)n2)cc1OC	–	53	–	–	–	1.7	29
O=C(CCc1n[nH]c(=O)[nH]c1=O)N1CCCCC1	–	15.6	–	–	–	–	–
Cc1cc(C)n(CCN(C)Cc2nc(Cc3ccccc3F)no2)n1	–	38	–	–	–	–	–
CCN(CC)S(=O)(=O)c1cc(NC(=O)CN2CCN(c3ccccn3)CC2)ccc1C	–	32	–	–	–	–	94
Cc1ccc(NC(=S)NCC2CCN(C(C)c3ccccc3)C2)cc1C (configuration not stated)	–	–	–	–	–	·	·
O=C(c1ccco1)N1CCN(CCCCOc2ccc(F)cc2)CC1	–	18.6	–	–	–	–	63.1
COc1cc(OC)c(OC)cc1CN1CCN(c2ccccc2OC)CC1	–	–	–	–	–	·	·
CC(=O)c1ccccc1OCC(O)Cn1ccnc1 (configuration not stated)	–	21	–	–	–	–	–
CCN(CC)C(=O)CCNS(=O)(=O)c1ccc(C)cc1	–	15	–	–	–	–	–
COc1nc(-c2ccccc2)ccc1-c1noc(-c2ccccc2)n1	–	–	–	–	–	·	·
CC(=O)N/N=C/c1ccccc1OCCOc1cccc(C)c1	–	–	–	–	–	·	·
CCn1c(C2CC(=O)N(Cc3ccccc3)C2)nc2ccccc21 (configuration not stated)	–	40.5	–	–	–	–	–
